Laboratory results taken from ChEMBL document CHEMBL2163271, “Antitumor agents 295. E-ring hydroxylated antofine and cryptopleurine analogues as antiproliferative agents: design, synthesis, and mechanistic studies” (J Med Chem, 2012).
Calls of active or inactive are those of the source. The calls are words filed in the database; no cut-off is given here.

Experiments:
A549 [1] = test: Downregulation of HSP90 mRNA expression in human A549 cells by microarray analysis relative to control; type: functional
Method in brief: (§1)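 Gene expression profiling of treated versus untreated A549 cells, with pathways analysed in the MetaCore database.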

A549 [2] = test: Downregulation of myosin 5b mRNA expression in human A549 cells by microarray analysis relative to control; type: functional; method in brief: as §1
PC-9 = test: Cytotoxicity against human PC9 cells assessed as cell viability after 48 hrs by SRB assay; type: functional, cell-based; conditions: PC-9, 48 h
Method in brief: (§2)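 Human NSCLC lines (CL1-0, CL1-5, PC9, PC9IR) exposed to increasing compound concentrations for 48 h. Growth read by sulforhodamine B (SRB) staining, with IC50 in nM taken from the dose-response.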

DU-145 = test: Cytotoxicity against human DU145 cells after 2 hrs by methylene blue staining-based spectrophotometric analysis; type: functional, cell-based; conditions: DU-145, 2 h
A549 [3] = test: Downregulation of fibronectin mRNA expression in human A549 cells by microarray analysis relative to control; type: functional; method in brief: as §1
A549 [4] = test: Downregulation of rabaptin-5 mRNA expression in human A549 cells by microarray analysis relative to control; type: functional; method in brief: as §1
[5] = Cytotoxicity against human CL1-5 cells assessed as cell viability after 48 hrs by SRB assay; type: functional, cell-based; conditions: CL1-5, 48 h; method in brief: as §2
A549 [6] = test: Downregulation of casein kinase 1 mRNA expression in human A549 cells by microarray analysis relative to control; type: functional; method in brief: as §1
A549 [7] = test: Downregulation of HSP90 protein expression in human A549 cells at 3.6 to 100 nM after 48 hrs by Western blot analysis; type: functional, cell-based
Method in brief: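 A549 cells treated with graded compound concentrations for 48 h. Whole-cell extracts were immunoblotted with antibody against HSP90.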

A549 [8] = test: Downregulation of beta-catenin protein expression in human A549 cells at 3.6 to 100 nM after 48 hrs by Western blot analysis
A549 [9] = test: Cytotoxicity against human A549 cells assessed as decrease in cell number at 60 nM after 48 hrs by inverted phase-contrast microscopy; type: functional, cell-based
Method in brief: (§3)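 A549 cells exposed to a rising concentration series for 48 h, including 60 nM. Cells were viewed under an inverted phase-contrast microscope and photographed, and cell number and morphology were scored by eye.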

A549 [10] = test: Downregulation of cAMP dependent PKA cat mRNA expression in human A549 cells by microarray analysis relative to control; type: functional; method in brief: as §1
[11] = Cytotoxicity against human CL1-0 cells assessed as cell viability after 48 hrs by SRB assay; type: functional, cell-based; conditions: CL1-0, 48 h; method in brief: as §2
A549 [12] = test: Downregulation of PI3K reg class 1A mRNA expression in human A549 cells by microarray analysis relative to control; type: functional; method in brief: as §1
A549 [13] = test: Downregulation of beta-catenin expression in human A549 cells at 3.6 nM after 48 hrs by RT-PCR analysis
[14] = Cytotoxicity against human KBVIN cells overexpressing P-gp after 2 hrs by methylene blue staining-based spectrophotometric analysis; type: functional, cell-based
A549 [15] = test: Upregulation of ubiquitin mRNA expression in human A549 cells by microarray analysis relative to control; type: functional; method in brief: as §1
A549 [16] = test: Downregulation of Eps 15 mRNA expression in human A549 cells by microarray analysis relative to control; type: functional; method in brief: as §1
A549 [17] = test: Downregulation of cyclin D protein expression in human A549 cells at 3.6 to 100 nM after 48 hrs by Western blot analysis; type: functional, cell-based
A549 [18] = test: Cytotoxicity against human A549 cells after 2 hrs by methylene blue staining-based spectrophotometric analysis; type: functional, cell-based; conditions: A549, 2 h
A549 [19] = test: Downregulation of XIAP mRNA expression in human A549 cells by microarray analysis relative to control; type: functional; method in brief: as §1
A549 [20] = test: Downregulation of FRS2 mRNA expression in human A549 cells by microarray analysis relative to control; type: functional; method in brief: as §1
KB = test: Cytotoxicity against human KB cells after 2 hrs by methylene blue staining-based spectrophotometric analysis; type: functional, cell-based
A549 [21] = test: Downregulation of syntazin 7 mRNA expression in human A549 cells by microarray analysis relative to control; type: functional; method in brief: as §1
A549 [22] = test: Downregulation of SAP18 mRNA expression in human A549 cells by microarray analysis relative to control; type: functional; method in brief: as §1
A549 [23] = test: Downregulation of SNAP-25 mRNA expression in human A549 cells by microarray analysis relative to control; type: functional; method in brief: as §1
A549 [24] = test: Downregulation of PI3K cat class 1A mRNA expression in human A549 cells by microarray analysis relative to control; type: functional; method in brief: as §1
A549 [25] = test: Downregulation of FBXW mRNA expression in human A549 cells by microarray analysis relative to control; type: functional; method in brief: as §1
A549 [26] = test: Downregulation of EEA1 mRNA expression in human A549 cells by microarray analysis relative to control; type: functional; method in brief: as §1
A549 [27] = test: Cytotoxicity against human A549 cells assessed as effect on cell morphology at 60 nM after 48 hrs by inverted phase-contrast microscopy; type: functional, cell-based; method in brief: as §3
A549 [28] = test: Downregulation of collagen 4 mRNA expression in human A549 cells by microarray analysis relative to control; type: functional; method in brief: as §1
A549 [29] = test: Downregulation of CDK11 mRNA expression in human A549 cells by microarray analysis relative to control; type: functional; method in brief: as §1
[30] = Cytotoxicity against human PC9IR cells assessed as cell viability after 48 hrs by SRB assay; type: functional, cell-based; method in brief: as §2
A549 [31] = test: Downregulation of PECALM mRNA expression in human A549 cells by microarray analysis relative to control; type: functional; method in brief: as §1
A549 [32] = test: Downregulation of SKP2 mRNA expression in human A549 cells by microarray analysis relative to control; type: functional; method in brief: as §1
A549 [33] = test: Downregulation of PLAU mRNA expression in human A549 cells by microarray analysis relative to control; type: functional; method in brief: as §1
MRC5 = test: Cytotoxicity against human MRC5 cells assessed as cell viability after 48 hrs by SRB assay; type: functional, cell-based; conditions: MRC5, 48 h
A549 [34] = test: Downregulation of DYRK2 mRNA expression in human A549 cells by microarray analysis relative to control; type: functional; method in brief: as §1
A549 [35] = test: Downregulation of VTI1B mRNA expression in human A549 cells by microarray analysis relative to control; type: functional; method in brief: as §1
SK-BR-3 = test: Cytotoxicity against human SKBR3 cells after 2 hrs by methylene blue staining-based spectrophotometric analysis; type: functional, cell-based; conditions: SK-BR-3, 2 h
A549 [36] = test: Downregulation of beta-catenin mRNA expression in human A549 cells by microarray analysis relative to control
A549 [37] = test: Cytotoxicity against human A549 cells assessed as cell viability after 48 hrs by SRB assay; type: functional, cell-based; conditions: A549, 48 h
A549 [38] = test: Downregulation of HSP90 expression in human A549 cells at 3.6 nM after 48 hrs by RT-PCR analysis; type: functional, cell-based
Method in brief: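 A549 cells exposed at 3.6 nM for 48 h. Transcript levels were measured by RT-PCR and compared with untreated cells.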

A549 [39] = test: Downregulation of PLEKHA8 mRNA expression in human A549 cells by microarray analysis relative to control; type: functional; method in brief: as §1

Structure (SMILES): COc1ccc2c3c(c4cc(OC)c(OC)cc4c2c1)C[C@H]1C[C@H](O)CCN1C3
- fold change (FC) (A549 [1]): <10
- fold change (FC) (A549 [2]): <10
- IC50 (PC-9): 8.2 nM
- IC50 (DU-145): 11 nM
- fold change (FC) (A549 [3]): <10
- fold change (FC) (A549 [4]): <10
- IC50 [5]: 8.7 nM
- fold change (FC) (A549 [6]): <10
- Activity (A549 [7]): Active
- Activity (A549 [8]): Active
- Activity (A549 [9]): Active
- fold change (FC) (A549 [10]): <10
- IC50 [11]: 58.4 nM
- fold change (FC) (A549 [12]): <10
- Activity (A549 [13]): Active
- IC50 [14]: 25 nM
- fold change (FC) (A549 [15]): >10
- fold change (FC) (A549 [16]): <10
- Activity (A549 [17]): Active
- IC50 (A549 [18]): 22 nM
- fold change (FC) (A549 [19]): <10
- fold change (FC) (A549 [20]): <10
- IC50 (KB): 23 nM
- fold change (FC) (A549 [21]): <10
- fold change (FC) (A549 [22]): <10
- fold change (FC) (A549 [23]): <10
- fold change (FC) (A549 [24]): <10
- fold change (FC) (A549 [25]): <10
- fold change (FC) (A549 [26]): <10
- Activity (A549 [27]): inactive
- fold change (FC) (A549 [28]): <10
- fold change (FC) (A549 [29]): <10
- IC50 [30]: 43.2 nM
- fold change (FC) (A549 [31]): <10
- fold change (FC) (A549 [32]): <10
- fold change (FC) (A549 [33]): <10
- IC50 (MRC5): 98 nM
- fold change (FC) (A549 [34]): <10
- fold change (FC) (A549 [35]): <10
- IC50 (SK-BR-3): 72 nM
- fold change (FC) (A549 [36]): <10
- IC50 (A549 [37]): 9 nM
- Activity (A549 [38]): Active
- fold change (FC) (A549 [39]): <10
